# From PubChem BioAssay AID488986 (Sanford-Burnham Center for Chemical Genomics, 2010)
# Calls of active or inactive are those of the source.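 Rule for the calls: active = mean EC50 below 10 µM; inactive = the rest.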
# Biological target: Type-1 angiotensin II receptor (Homo sapiens) (UniProt P30556)
# Test: AT1 receptor agonists, beta-arrestin recruitment, SAR follow-up, selectivity assay for APJ agonist project, cell-based, CHO-K1 PathHunter, luminescence, set 2 (AID 488986)
# Conditions: CHO-K1 AGTR1 PathHunter beta-arrestin, 90 min
# Procedure, shortened: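 test system = CHO-K1 cells expressing human AT1 receptor, beta-arrestin fragment complementation | schedule = overnight seeding, 90 min dark exposure 25 °C, 60 min detection | measured by = luminescence from complemented beta-galactosidase fragments after detection reagent | probe or stimulus = angiotensin II 1 µM final (positive control) | controls = 1 µM angiotensin II as high control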
# Type-1 angiotensin II receptor (Homo sapiens), sequence (P30556 whole entry, looked up): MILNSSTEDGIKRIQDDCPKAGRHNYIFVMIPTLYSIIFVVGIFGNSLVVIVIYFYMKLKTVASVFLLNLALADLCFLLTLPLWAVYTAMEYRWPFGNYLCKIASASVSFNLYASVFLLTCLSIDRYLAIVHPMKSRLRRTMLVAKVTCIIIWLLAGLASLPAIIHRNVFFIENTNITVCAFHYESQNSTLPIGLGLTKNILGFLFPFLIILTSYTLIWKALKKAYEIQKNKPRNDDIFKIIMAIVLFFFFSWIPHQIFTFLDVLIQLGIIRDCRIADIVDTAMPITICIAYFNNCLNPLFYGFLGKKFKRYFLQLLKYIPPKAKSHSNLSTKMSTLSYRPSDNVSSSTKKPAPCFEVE
row,EC50,SMILES
1,> 79 µM (inactive),CCOc1cc2[nH]c(=S)n(CCCC(=O)NCc3ccccn3)c(=O)c2cc1OCC
2,> 79 µM (inactive),CCc1nnc(NC(=O)CSc2nc3cccnc3n2Cc2ccccc2)s1
3,> 79 µM (inactive),CCOc1cc2[nH]c(=S)n(CCN3CCC(C)CC3)c(=O)c2cc1OCC
4,> 79 µM (inactive),CCOc1cc2[nH]c(=S)n(CCN3CCCCC3CC)c(=O)c2cc1OCC (stereo not drawn)
5,> 79 µM (inactive),CCN1C(=O)/C(=C/C=C2/SC(c3ccccc3)=C(c3ccccc3)N2CC)SC1=S
6,4.96 µM,CCN1C(c2ccccc2)=C(c2ccccc2)S/C1=C\C=C1/SC(=S)N(C)C1=O
7,> 79 µM (inactive),CCCCN(C)CCn1c(=S)[nH]c2cc(OCC)c(OCC)cc2c1=O
8,> 79 µM (inactive),CCN1C(=O)/C(=C/C=C2/Sc3ccccc3N2CC)SC1=S
9,> 79 µM (inactive),CCOc1ccc(S(=O)(=O)Nc2nc(-c3ccccc3)cs2)cc1

# The remaining lines, values behind:
row,SMILES,EC50
1,CC1=CC(=O)C=C/C1=N/OS(=O)(=O)c1ccc(C)cc1,> 79 µM (inactive)
2,Cc1cc(O)c(C2CCCCC2)cc1N=O,> 79 µM (inactive)
3,Cc1cc(C)n2nc3nc(N4CCCCC4)nc(-c4ccccc4)c3c2n1,> 79 µM (inactive)
4,CC1=CC(=O)C(C(C)(C)C)=C/C1=N/OS(=O)(=O)c1ccccc1,> 79 µM (inactive)
5,CC1=CC(=NOS(=O)(=O)c2ccccc2)C(C)=CC1=O,> 79 µM (inactive)
6,CC1=C/C(=N/OS(=O)(=O)c2ccccc2)C(C(C)C)=CC1=O,> 79 µM (inactive)
7,CC(C)C1=CC(=NOS(=O)(=O)c2ccccc2)C=C(C(C)C)C1=O,> 79 µM (inactive)
8,CC1=CC(=O)C(C2CCCCC2)=C/C1=N/OS(=O)(=O)c1ccccc1,> 79 µM (inactive)
9,CCc1nnc(NC(=O)CSc2nc3cccnc3n2C2CCCCC2)s1,> 79 µM (inactive)
